Results reported in ChEMBL document CHEMBL1137702, “Identification of hydrolytically stable and selective P2Y(1) receptor agonists” (Eur J Med Chem, 2009).
The source made the active and inactive calls. The rule behind the calls is not given here.

Legend:
[1] = biological target: T1, Ectonucleotide pyrophosphatase/phosphodiesterase family member 1 (Homo sapiens) (UniProt P22413); test: Activity of human NPP1 expressed in human 293T cells assessed as drug hydrolysis at 100 uM after 20 mins by reverse-phase HPLC relative to p-nitrophenyl-thymidine-5-monophosphate; type: cell-based; set-up: scale not given: the % may be the effect or the level left
T1 sequence (whole entry): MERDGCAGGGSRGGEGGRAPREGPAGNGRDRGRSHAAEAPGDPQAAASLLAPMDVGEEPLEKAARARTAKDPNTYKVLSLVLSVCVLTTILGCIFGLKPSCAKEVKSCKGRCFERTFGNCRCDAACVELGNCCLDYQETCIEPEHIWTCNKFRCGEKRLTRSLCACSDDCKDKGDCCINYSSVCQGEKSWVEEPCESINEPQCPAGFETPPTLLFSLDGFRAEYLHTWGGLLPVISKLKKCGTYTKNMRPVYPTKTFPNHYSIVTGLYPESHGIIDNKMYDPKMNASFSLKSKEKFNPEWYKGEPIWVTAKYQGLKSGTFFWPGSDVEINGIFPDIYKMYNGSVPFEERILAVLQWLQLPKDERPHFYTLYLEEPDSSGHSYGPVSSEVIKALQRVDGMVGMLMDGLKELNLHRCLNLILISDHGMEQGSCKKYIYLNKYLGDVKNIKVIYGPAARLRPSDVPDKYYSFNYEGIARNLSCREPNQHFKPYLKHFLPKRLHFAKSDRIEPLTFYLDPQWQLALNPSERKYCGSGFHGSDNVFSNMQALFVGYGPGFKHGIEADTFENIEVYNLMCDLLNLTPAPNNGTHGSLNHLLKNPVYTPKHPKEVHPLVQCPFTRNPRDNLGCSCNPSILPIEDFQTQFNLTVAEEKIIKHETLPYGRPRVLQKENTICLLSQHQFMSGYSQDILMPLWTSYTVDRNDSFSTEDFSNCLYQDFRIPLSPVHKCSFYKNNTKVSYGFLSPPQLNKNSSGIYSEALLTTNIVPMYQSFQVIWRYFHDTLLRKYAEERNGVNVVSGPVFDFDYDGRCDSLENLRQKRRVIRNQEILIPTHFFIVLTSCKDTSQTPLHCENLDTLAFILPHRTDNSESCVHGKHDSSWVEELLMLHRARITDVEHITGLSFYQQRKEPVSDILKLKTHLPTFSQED
Outline: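 Crude extract of 293T cells transfected with human NPP1 or NPP3, pre-incubated 3 min at 37 °C in 1 mM CaCl2, 140 mM NaCl, 5 mM KCl, 50 mM Tris pH 8.5. Substrate at 100 µM final for 20 min, stopped in ice-cold perchloric acid and neutralized with KOH. Loss of analogue quantified by reverse-phase HPLC with ion-pair phosphate mobile phase pH 7.0. pnp-TMP (p-nitrophenol at 410 nm) served as the 100% reference.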

[2] = biological target: P2Y purinoceptor 4 (Homo sapiens, UniProt P51582); test: Antagonist activity at human P2Y4 receptor expressed in human 1321N1 cells assessed as inhibition of UTP-induced increase in intracellular calcium concentration by dual-excitation spectrofluorimetric analysis; type: functional, cell-based
Outline: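 Fura-2-loaded suspensions of stably transfected 1321N1 cells were assayed at 37 °C in HEPES-buffered saline pH 7.4 with 1 mM Ca2+ and Mg2+. […] [Ca2+]i was read by dual-excitation spectrofluorometry.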

[3] = biological target: T2, Ectonucleoside triphosphate diphosphohydrolase 8 (Homo sapiens) (UniProt Q5MY95); test: Inhibition of human NTPDase 8 expressed in human 293T cells; type: cell-based
T2 sequence (whole entry): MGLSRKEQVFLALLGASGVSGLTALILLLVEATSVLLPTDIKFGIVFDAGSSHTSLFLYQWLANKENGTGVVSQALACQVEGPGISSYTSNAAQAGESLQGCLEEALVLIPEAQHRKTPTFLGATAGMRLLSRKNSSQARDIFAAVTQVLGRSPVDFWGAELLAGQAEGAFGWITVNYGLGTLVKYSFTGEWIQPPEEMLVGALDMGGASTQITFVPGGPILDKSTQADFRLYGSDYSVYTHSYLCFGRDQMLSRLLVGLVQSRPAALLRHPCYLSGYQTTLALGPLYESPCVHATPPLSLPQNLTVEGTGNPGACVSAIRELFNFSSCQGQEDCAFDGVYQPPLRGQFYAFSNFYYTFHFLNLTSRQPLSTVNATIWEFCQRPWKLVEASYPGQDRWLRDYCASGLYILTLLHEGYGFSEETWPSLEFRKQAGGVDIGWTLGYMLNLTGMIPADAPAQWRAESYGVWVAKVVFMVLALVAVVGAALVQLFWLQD

[4] = biological target: T3, Ectonucleoside triphosphate diphosphohydrolase 2 (Homo sapiens) (UniProt Q9Y5L3); test: Activity of human NTPDase 2 expressed in human 293T cells assessed as drug hydrolysis at 100 uM after 20 mins relative to ATP; type: cell-based; set-up: scale not given: the % may be the effect or the level left
T3 sequence (whole entry): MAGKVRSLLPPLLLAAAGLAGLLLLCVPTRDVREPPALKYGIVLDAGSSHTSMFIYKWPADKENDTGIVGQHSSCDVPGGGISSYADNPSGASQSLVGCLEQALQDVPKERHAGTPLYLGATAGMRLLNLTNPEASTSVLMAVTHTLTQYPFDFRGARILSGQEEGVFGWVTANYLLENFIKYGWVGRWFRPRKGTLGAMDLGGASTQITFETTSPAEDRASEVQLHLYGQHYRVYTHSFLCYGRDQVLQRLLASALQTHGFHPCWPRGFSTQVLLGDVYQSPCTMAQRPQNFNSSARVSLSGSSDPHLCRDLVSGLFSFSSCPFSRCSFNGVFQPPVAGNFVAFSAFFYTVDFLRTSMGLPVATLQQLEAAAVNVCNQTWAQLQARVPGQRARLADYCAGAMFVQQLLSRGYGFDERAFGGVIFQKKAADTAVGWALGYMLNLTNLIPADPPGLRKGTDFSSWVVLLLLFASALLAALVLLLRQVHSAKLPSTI
Outline: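 Human NTPDase1, 2, 3 or 8 in crude extracts of transfected 293T cells, pre-incubated 3 min at 37 °C in Tris-Ringer buffer pH 7.4. […] Untransfected-cell extract activity subtracted.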

[5] = biological target: P2Y purinoceptor 1 (Meleagris gallopavo) (UniProt P49652); test: Agonist activity at turkey P2Y1 receptor expressed in human 1321N1 cells assessed as increase in intracellular calcium concentration by dual-excitation spectrofluorimetric analysis; type: functional, cell-based
Chain of P2Y purinoceptor 1 (Meleagris gallopavo) (P49652 whole entry): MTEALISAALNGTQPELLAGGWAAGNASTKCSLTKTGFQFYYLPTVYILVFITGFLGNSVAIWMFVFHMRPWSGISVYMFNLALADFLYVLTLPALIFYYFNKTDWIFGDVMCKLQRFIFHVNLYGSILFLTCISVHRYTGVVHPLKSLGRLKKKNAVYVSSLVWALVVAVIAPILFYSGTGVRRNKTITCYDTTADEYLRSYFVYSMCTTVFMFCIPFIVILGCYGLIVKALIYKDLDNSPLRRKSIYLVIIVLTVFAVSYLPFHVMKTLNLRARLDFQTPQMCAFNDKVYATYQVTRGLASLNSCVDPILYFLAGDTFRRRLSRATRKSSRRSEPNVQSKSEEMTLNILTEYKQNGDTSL

Chain of P2Y purinoceptor 4 (P51582 whole entry): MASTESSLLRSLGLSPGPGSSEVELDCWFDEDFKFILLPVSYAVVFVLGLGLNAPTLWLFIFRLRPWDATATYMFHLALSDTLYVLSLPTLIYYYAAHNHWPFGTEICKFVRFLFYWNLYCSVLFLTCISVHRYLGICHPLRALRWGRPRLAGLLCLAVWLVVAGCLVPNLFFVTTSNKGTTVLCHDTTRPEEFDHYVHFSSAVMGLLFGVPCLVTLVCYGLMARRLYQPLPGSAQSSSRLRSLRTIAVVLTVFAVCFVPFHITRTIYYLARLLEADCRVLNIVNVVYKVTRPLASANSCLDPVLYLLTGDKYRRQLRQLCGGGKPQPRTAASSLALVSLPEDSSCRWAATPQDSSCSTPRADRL

| Activity [1] [%] | Activity [2] | Activity [3] | Activity [4] [%] | Activity [5] | SMILES |
| --- | --- | --- | --- | --- | --- |
| 0 | inactive | inactive | 1 | inactive | BP(=O)(OC[C@H]1O[C@@H](n2cnc3c(N)ncnc32)[C@H](O)[C@@H]1O)OP(=O)(O)CP(=O)(O)O (stereo partly drawn) |
| 0 | inactive | inactive | 1 | inactive | BP(=O)(OC[C@H]1O[C@@H](n2cnc3c(N)nc(SC)nc32)[C@H](O)[C@@H]1O)OP(=O)(O)CP(=O)(O)O (single isomer, unassigned; diastereomer A) |
| < 1 | inactive | inactive | 1 | – | BP(=O)(OC[C@H]1O[C@@H](n2cnc3c(N)nc(SC)nc32)[C@H](O)[C@@H]1O)OP(=O)(O)CP(=O)(O)O (single isomer, unassigned; diastereomer B) |
| 4 | inactive | inactive | 0 | inactive | BP(=O)(OC[C@H]1O[C@@H](n2cnc3c(N)ncnc32)[C@H](O)[C@@H]1O)OP(=O)(O)CP(=O)(O)O (single isomer, unassigned; diastereomer B) |

| SMILES | Activity [1] [%] | Activity [2] | Activity [3] | Activity [4] [%] | Activity [5] |
| --- | --- | --- | --- | --- | --- |
| CSc1nc(N)c2ncn([C@@H]3O[C@H](COP(=O)(O)OP(=O)(O)CP(=O)(O)O)[C@@H](O)[C@H]3O)c2n1 | 23 | inactive | inactive | 2 | – |
